Several values for one entry are separate records, joined by “and”; a condition that tells them apart may be missing. Identical values can stand only once.
Tested on: HEK-293T
Test: Multiplex assay against HEK293T
Type: toxicity, cell-based
Conditions: human, number of replicates 2
In short: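 Live cells were stained at seeding with Hoechst33342, BioTracker Green Microtubule Cytoskeleton Dye, MitoTracker Red and Annexin V Alexa Fluor 680. Following compound addition, they were imaged on a CQ1 microscope at 37°C and 5% CO2 and gated by CellPathfinder machine learning into Hoechst high-intensity objects or normal cells, with normal cells split into healthy, pyknosed or fragmented nuclei and pyknosed cells into mitotic or apoptotic. Tubulin, mitochondrial-mass and membrane-permeability phenotypes are per cents of healthy-nucleus cells.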

[1] = 12 h, 1 µM, compound concentration 1 uM
[2] = 12 h, 10 µM, compound concentration 10 uM
[3] = 24 h, 1 µM, compound concentration 1 uM
[4] = 24 h, 10 µM, compound concentration 10 uM
[5] = 48 h, 1 µM, compound concentration 1 uM
[6] = 48 h, 10 µM, compound concentration 10 uM

CSc1cc2c(cc1C(F)(F)F)N(C(=O)Nc1cccnc1)CC2
Population Apoptotic (%) [1]: 48% and 46%
Population Fragmented Nuclei (%) [1]: 2% and 3%
Population Healthy Nuclei (%) [1]: 87% and 85%
Population Hoechst High Intensity Objects (%) [1]: 4% and 5%
Population Membrane Permeable-Phenotype (%) [1]: 4% and 3%
Population Mitochondria Different-Phenotype (%) [1]: 9% and 18%
Population Mitotic Cells (%) [1]: 51% and 53%
Population Normal (%) [1]: 95% and 94%
Population Pyknosed Nuclei (%) [1]: 10%
Population Tubulin-Different-Phenotype (%) [1]: 41% and 47%
Total Cell Count [1]: 690 and 549
Population Apoptotic (%) [2]: 51% and 43%
Population Fragmented Nuclei (%) [2]: 5% and 2%
Population Healthy Nuclei (%) [2]: 84%
Population Hoechst High Intensity Objects (%) [2]: 5%
Population Membrane Permeable-Phenotype (%) [2]: 3%
Population Mitochondria Different-Phenotype (%) [2]: 5% and 14%
Population Mitotic Cells (%) [2]: 48% and 56%
Population Normal (%) [2]: 94%
Population Pyknosed Nuclei (%) [2]: 9% and 12%
Population Tubulin-Different-Phenotype (%) [2]: 39%
Total Cell Count [2]: 679 and 494
Population Apoptotic (%) [3]: 25% and 42%
Population Fragmented Nuclei (%) [3]: 5% and 4%
Population Healthy Nuclei (%) [3]: 88% and 87%
Population Hoechst High Intensity Objects (%) [3]: 6% and 5%
Population Membrane Permeable-Phenotype (%) [3]: 2%
Population Mitochondria Different-Phenotype (%) [3]: 3% and 6%
Population Mitotic Cells (%) [3]: 74% and 57%
Population Normal (%) [3]: 93% and 94%
Population Pyknosed Nuclei (%) [3]: 5% and 8%
Population Tubulin-Different-Phenotype (%) [3]: 27% and 31%
Total Cell Count [3]: 1189 and 774
Population Apoptotic (%) [4]: 20% and 36%
Population Fragmented Nuclei (%) [4]: 10% and 6%
Population Healthy Nuclei (%) [4]: 85% and 87%
Population Hoechst High Intensity Objects (%) [4]: 5% and 7%
Population Membrane Permeable-Phenotype (%) [4]: 3% and 2%
Population Mitochondria Different-Phenotype (%) [4]: 2% and 5%
Population Mitotic Cells (%) [4]: 79% and 63%
Population Normal (%) [4]: 94% and 92%
Population Pyknosed Nuclei (%) [4]: 4% and 6%
Population Tubulin-Different-Phenotype (%) [4]: 26% and 21%
Total Cell Count [4]: 1164 and 681
Population Apoptotic (%) [5]: 5% and 7%
Population Fragmented Nuclei (%) [5]: 14% and 9%
Population Healthy Nuclei (%) [5]: 83% and 88%
Population Hoechst High Intensity Objects (%) [5]: 9% and 10%
Population Membrane Permeable-Phenotype (%) [5]: 6% and 4%
Population Mitochondria Different-Phenotype (%) [5]: 0%
Population Mitotic Cells (%) [5]: 94% and 92%
Population Normal (%) [5]: 90% and 89%
Population Pyknosed Nuclei (%) [5]: 2%
Population Tubulin-Different-Phenotype (%) [5]: 14% and 17%
Total Cell Count [5]: 2977 and 1800
Population Apoptotic (%) [6]: 5% and 6%
Population Fragmented Nuclei (%) [6]: 20% and 12%
Population Healthy Nuclei (%) [6]: 77% and 84%
Population Hoechst High Intensity Objects (%) [6]: 9% and 7%
Population Membrane Permeable-Phenotype (%) [6]: 7% and 6%
Population Mitochondria Different-Phenotype (%) [6]: 0% and 1%
Population Mitotic Cells (%) [6]: 94% and 93%
Population Normal (%) [6]: 90% and 92%
Population Pyknosed Nuclei (%) [6]: 1% and 2%
Population Tubulin-Different-Phenotype (%) [6]: 11% and 13%
Total Cell Count [6]: 2869 and 1725

COc1cc(N(C)c2ccnc3ccc(C(F)(F)F)cc23)cc(OC)c1OC
Population Apoptotic (%) [1]: 58% and 48%
Population Fragmented Nuclei (%) [1]: 5% and 4%
Population Healthy Nuclei (%) [1]: 81% and 79%
Population Hoechst High Intensity Objects (%) [1]: 7% and 6%
Population Membrane Permeable-Phenotype (%) [1]: 2% and 5%
Population Mitochondria Different-Phenotype (%) [1]: 13% and 17%
Population Mitotic Cells (%) [1]: 41% and 51%
Population Normal (%) [1]: 92% and 93%
Population Pyknosed Nuclei (%) [1]: 12% and 16%
Population Tubulin-Different-Phenotype (%) [1]: 50% and 48%
Total Cell Count [1]: 523 and 568
Population Apoptotic (%) [2]: 42% and 52%
Population Fragmented Nuclei (%) [2]: 3% and 2%
Population Healthy Nuclei (%) [2]: 82% and 80%
Population Hoechst High Intensity Objects (%) [2]: 5%
Population Membrane Permeable-Phenotype (%) [2]: 5% and 3%
Population Mitochondria Different-Phenotype (%) [2]: 34% and 29%
Population Mitotic Cells (%) [2]: 57% and 47%
Population Normal (%) [2]: 94%
Population Pyknosed Nuclei (%) [2]: 14% and 17%
Population Tubulin-Different-Phenotype (%) [2]: 79% and 82%
Total Cell Count [2]: 570 and 542
Population Apoptotic (%) [3]: 54% and 36%
Population Fragmented Nuclei (%) [3]: 5% and 6%
Population Healthy Nuclei (%) [3]: 83% and 85%
Population Hoechst High Intensity Objects (%) [3]: 7% and 6%
Population Membrane Permeable-Phenotype (%) [3]: 3% and 5%
Population Mitochondria Different-Phenotype (%) [3]: 6% and 4%
Population Mitotic Cells (%) [3]: 45% and 63%
Population Normal (%) [3]: 92% and 93%
Population Pyknosed Nuclei (%) [3]: 10% and 8%
Population Tubulin-Different-Phenotype (%) [3]: 33% and 26%
Total Cell Count [3]: 845 and 846
Population Apoptotic (%) [4]: 46% and 53%
Population Fragmented Nuclei (%) [4]: 3% and 4%
Population Healthy Nuclei (%) [4]: 84% and 83%
Population Hoechst High Intensity Objects (%) [4]: 5%
Population Membrane Permeable-Phenotype (%) [4]: 3% and 1%
Population Mitochondria Different-Phenotype (%) [4]: 31% and 20%
Population Mitotic Cells (%) [4]: 53% and 46%
Population Normal (%) [4]: 94%
Population Pyknosed Nuclei (%) [4]: 11% and 12%
Population Tubulin-Different-Phenotype (%) [4]: 69% and 64%
Total Cell Count [4]: 762 and 740
Population Apoptotic (%) [5]: 16% and 24%
Population Fragmented Nuclei (%) [5]: 12% and 11%
Population Healthy Nuclei (%) [5]: 83% and 84%
Population Hoechst High Intensity Objects (%) [5]: 7%
Population Membrane Permeable-Phenotype (%) [5]: 5% and 4%
Population Mitochondria Different-Phenotype (%) [5]: 0%
Population Mitotic Cells (%) [5]: 83% and 75%
Population Normal (%) [5]: 92%
Population Pyknosed Nuclei (%) [5]: 3%
Population Tubulin-Different-Phenotype (%) [5]: 12% and 11%
Total Cell Count [5]: 2086 and 2004
Population Apoptotic (%) [6]: 26% and 38%
Population Fragmented Nuclei (%) [6]: 9% and 7%
Population Healthy Nuclei (%) [6]: 85% and 86%
Population Hoechst High Intensity Objects (%) [6]: 7% and 8%
Population Membrane Permeable-Phenotype (%) [6]: 3% and 1%
Population Mitochondria Different-Phenotype (%) [6]: 9%
Population Mitotic Cells (%) [6]: 73% and 61%
Population Normal (%) [6]: 92% and 91%
Population Pyknosed Nuclei (%) [6]: 5%
Population Tubulin-Different-Phenotype (%) [6]: 48% and 46%
Total Cell Count [6]: 1391 and 1324

CN1CCc2cc(Nc3ncc(C(F)(F)F)c(NCc4cc[nH]n4)n3)ccc2C1
Population Apoptotic (%) [1]: 85% and 72%
Population Fragmented Nuclei (%) [1]: 4% and 3%
Population Healthy Nuclei (%) [1]: 77% and 78%
Population Hoechst High Intensity Objects (%) [1]: 14% and 11%
Population Membrane Permeable-Phenotype (%) [1]: 1%
Population Mitochondria Different-Phenotype (%) [1]: 41% and 47%
Population Mitotic Cells (%) [1]: 14% and 27%
Population Normal (%) [1]: 85% and 88%
Population Pyknosed Nuclei (%) [1]: 17%
Population Tubulin-Different-Phenotype (%) [1]: 35% and 44%
Total Cell Count [1]: 280 and 291
Population Apoptotic (%) [2]: 64% and 85%
Population Fragmented Nuclei (%) [2]: 5%
Population Healthy Nuclei (%) [2]: 89%
Population Hoechst High Intensity Objects (%) [2]: 10% and 13%
Population Membrane Permeable-Phenotype (%) [2]: 0%
Population Mitochondria Different-Phenotype (%) [2]: 38% and 43%
Population Mitotic Cells (%) [2]: 35% and 14%
Population Normal (%) [2]: 89% and 86%
Population Pyknosed Nuclei (%) [2]: 5%
Population Tubulin-Different-Phenotype (%) [2]: 66% and 70%
Total Cell Count [2]: 377 and 312
Population Apoptotic (%) [3]: 83% and 72%
Population Fragmented Nuclei (%) [3]: 4% and 5%
Population Healthy Nuclei (%) [3]: 81% and 73%
Population Hoechst High Intensity Objects (%) [3]: 20% and 13%
Population Membrane Permeable-Phenotype (%) [3]: 0%
Population Mitochondria Different-Phenotype (%) [3]: 37% and 43%
Population Mitotic Cells (%) [3]: 16% and 27%
Population Normal (%) [3]: 79% and 86%
Population Pyknosed Nuclei (%) [3]: 14% and 20%
Population Tubulin-Different-Phenotype (%) [3]: 38% and 42%
Total Cell Count [3]: 267 and 261
Population Apoptotic (%) [4]: 63% and 80%
Population Fragmented Nuclei (%) [4]: 5% and 4%
Population Healthy Nuclei (%) [4]: 87%
Population Hoechst High Intensity Objects (%) [4]: 11% and 13%
Population Membrane Permeable-Phenotype (%) [4]: 1% and 0%
Population Mitochondria Different-Phenotype (%) [4]: 58% and 60%
Population Mitotic Cells (%) [4]: 36% and 20%
Population Normal (%) [4]: 88% and 86%
Population Pyknosed Nuclei (%) [4]: 7% and 8%
Population Tubulin-Different-Phenotype (%) [4]: 73% and 71%
Total Cell Count [4]: 315 and 284
Population Apoptotic (%) [5]: 80% and 72%
Population Fragmented Nuclei (%) [5]: 7% and 5%
Population Healthy Nuclei (%) [5]: 79%
Population Hoechst High Intensity Objects (%) [5]: 16% and 14%
Population Membrane Permeable-Phenotype (%) [5]: 1%
Population Mitochondria Different-Phenotype (%) [5]: 40% and 36%
Population Mitotic Cells (%) [5]: 19% and 27%
Population Normal (%) [5]: 83% and 85%
Population Pyknosed Nuclei (%) [5]: 13% and 15%
Population Tubulin-Different-Phenotype (%) [5]: 36%
Total Cell Count [5]: 285 and 307
Population Apoptotic (%) [6]: 46% and 75%
Population Fragmented Nuclei (%) [6]: 3% and 4%
Population Healthy Nuclei (%) [6]: 84% and 82%
Population Hoechst High Intensity Objects (%) [6]: 14% and 18%
Population Membrane Permeable-Phenotype (%) [6]: 0% and 1%
Population Mitochondria Different-Phenotype (%) [6]: 65% and 67%
Population Mitotic Cells (%) [6]: 53% and 25%
Population Normal (%) [6]: 85% and 81%
Population Pyknosed Nuclei (%) [6]: 11% and 12%
Population Tubulin-Different-Phenotype (%) [6]: 71% and 72%
Total Cell Count [6]: 303 and 280

— ChEMBL document CHEMBL5303300, “EUbOPEN Chemogenomics Library - Multiplex” (2023)
